TRPC4 potent: TRPC4 (mouse) allosteric potentiation; HEK293 TRPC4beta/mu-opioid, DAMGO EC20, Fluo-4 Ca2+ flux; hits give high values; Q9QUQ5; 0.42% of 310,000 active; B-score at 10 µM;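 active = B-score of calcium response area above 5 SD of library B-scores, with initial fluorescence ratio within 5 SD of library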;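 also: B-score of integrated fluorescence ratio over time as area under calcium response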
TRPC4 act: opens the mouse TRPC4 cation channel; Q9QUQ5; HEK293 TRPC4beta/mu-opioid, Fluo4 calcium fluorescence; hits give high values; B-score at 10 µM; 0.49% of 310,000 active;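 active = B-score above 5 SD of library B-scores, and initial fluorescence ratio not above library mean plus 5 SD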;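 also: positive B-score marks a calcium rise read as TRPC4 activation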
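system = HEK293 cells stably co-expressing mouse TRPC4beta and mu-opioid receptor | schedule = Fluo4 dye loading 45 min at room temperature, 110 s recording | measure = B-scored integrated calcium fluorescence ratio | signal = Fluo4 calcium-sensitive dye fluorescence, kinetic, 1 Hz baseline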
TRPC6 inh: mouse TRPC6 channel inhibition | Q61143 | HEK293-TRPC6, membrane potential dye, ACh-evoked depolarization; hits give low values | B-score at 10 µM | 1.1% of 310,000 active;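 active = B-score under library mean minus 3 SD, initial fluorescence not abnormally high, positive integrated signal ratio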;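 also: B-score derived from integrated fluorescence ratio over the kinetic read; more negative B-score means stronger inhibition of depolarization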
Target sequence (Q61143 whole entry, looked up): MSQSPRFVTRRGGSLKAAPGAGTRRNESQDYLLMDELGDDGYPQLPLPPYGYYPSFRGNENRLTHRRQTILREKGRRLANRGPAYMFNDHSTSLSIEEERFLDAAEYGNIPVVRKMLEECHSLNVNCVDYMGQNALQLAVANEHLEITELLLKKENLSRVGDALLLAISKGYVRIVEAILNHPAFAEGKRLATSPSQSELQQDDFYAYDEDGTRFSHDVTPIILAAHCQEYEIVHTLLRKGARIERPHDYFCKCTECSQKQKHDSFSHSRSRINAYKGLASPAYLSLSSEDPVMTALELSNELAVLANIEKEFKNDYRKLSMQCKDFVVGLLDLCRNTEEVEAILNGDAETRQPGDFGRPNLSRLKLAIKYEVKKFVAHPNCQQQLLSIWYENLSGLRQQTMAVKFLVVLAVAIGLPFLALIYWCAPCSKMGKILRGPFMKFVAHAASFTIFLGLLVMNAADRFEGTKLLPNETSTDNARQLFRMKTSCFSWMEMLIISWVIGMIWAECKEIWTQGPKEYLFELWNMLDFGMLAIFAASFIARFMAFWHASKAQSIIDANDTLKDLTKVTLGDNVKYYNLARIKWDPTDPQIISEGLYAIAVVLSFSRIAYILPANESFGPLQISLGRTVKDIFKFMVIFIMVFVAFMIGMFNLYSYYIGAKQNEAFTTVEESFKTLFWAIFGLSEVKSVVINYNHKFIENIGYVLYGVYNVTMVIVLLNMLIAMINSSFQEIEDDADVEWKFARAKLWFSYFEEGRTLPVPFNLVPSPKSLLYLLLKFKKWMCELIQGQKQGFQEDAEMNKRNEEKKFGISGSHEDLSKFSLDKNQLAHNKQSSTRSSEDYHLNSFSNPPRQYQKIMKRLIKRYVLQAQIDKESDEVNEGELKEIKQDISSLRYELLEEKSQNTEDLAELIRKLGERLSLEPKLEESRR
TRPC6 activator: mouse TRPC6 channel activation | B-score at 10 µM | HEK293-TRPC6 membrane potential dye fluorescence; hits give high values | Q61143 | 0.13% of 310,000 active;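 active = B-score of the integrated fluorescence ratio above library mean plus 3 SD, and starting fluorescence ratio within library mean plus 5 SD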;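 also: higher score means more depolarization so channel activation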
TRPC4 block: blocks the mouse TRPC4 cation channel; B-score at 10 µM; HEK293 TRPC4beta/mu-opioid, DAMGO-evoked Fluo4 calcium flux; hits give low values; 0.39% of 300,000 active; Q9QUQ5;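 active = B-score over 3 SD under the library average, no early fluorescence shift, positive overall ratio signal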
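material = TRPC4beta/mu-opioid receptor HEK293 cell line | probe or stimulus = sequential submaximal and maximal DAMGO stimulation | compound dosing = one concentration per compound | measured by = Fluo4 Ca2+ flux fluorescence | evaluation = integrated fluorescence ratio relative to baseline, converted to per-well B score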
TRPC4 sel inh 2: second check of whether TRPC6 inhibitors also affect mouse TRPC4; HEK293 TRPC4/MOR, membrane potential dye fluorescence; channel activated by saturating DAMGO dose; 42% of 920 active; AID 2776; inhibition, % at 10 µM; shares compounds with TRPC6 inh;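 active = compounds whose fluorescence signal differed from control wells by over 3 SD, either direction, in both duplicate plates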
TRPC4 spec: tests whether TRPC6 inhibitors also affect mouse TRPC4; shares compounds with TRPC6 inh; HEK293 TRPC4/mu-opioid, membrane potential fluorescence; activity change, negative = inhibition, % at 10 µM; 61% of 920 active; AID 2777;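 active = rise or fall in signal beyond 3 SD of buffer-only wells in both replicate plates, either sign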;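 also: integrated kinetic ratio of fluorescence range over baseline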
HEK293 MPD ctr 2-1: second check of TRPC6 inhibitor effects in parental HEK293 cells; shares compounds with TRPC6 inh; parental HEK293 membrane potential dye fluorescence; maximal acetylcholine challenge after compound addition; signal change vs control, % at 10 µM; 31% of 920 active;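 active = membrane potential signal moving either way by over 3 SD of the maximum-effect control, in both duplicate plates, meaning non-specific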
HEK293 MPD ctr-1: counter-screen for TRPC6 inhibitors: effect in parental HEK293 cells | shares compounds with TRPC6 inh | parental HEK293 membrane potential dye fluorescence | membrane potential signal change, % at 10 µM | 60% of 920 active;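 active = membrane potential signal shifting up or down by more than 3 SD of buffer-only wells, on both duplicate plates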
HEK293 MPD ctr-2: parental HEK293 nonspecific activity of TRPC6 modulators. membrane potential dye fluorescence. membrane potential signal change, % at 10 µM. shares compounds with TRPC6 inh. 51% of 2,400 active;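 active = membrane potential signal moves up or down beyond 5 SD from buffer-only wells, on both duplicate plates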
HEK293 MPD ctr 2-2: second counter-screen for TRPC6 modulators: effect in parental HEK293 cells. shares compounds with TRPC6 inh. inhibition, % at 10 µM. AID 488926. membrane potential dye fluorescence; after compound, maximal acetylcholine stimulation. 14% of 2,400 active;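 active = membrane potential signal drops by more than 5 SD from the mean control signal, in both duplicate plates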;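 also: plate controls were acetylcholine ECmax control wells for no effect and buffer only wells for full effect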
TRPC4/MOR mod: tests whether TRPC6 modulators also affect mouse TRPC4; shares compounds with TRPC6 inh; HEK293 TRPC4/mu-opioid, membrane potential fluorescence; percent change from control (negative = decrease, positive = increase), % at 10 µM; 69% of 2,400 active; AID 488927;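 active = membrane potential signal moved up or down beyond 5 SD of buffer control wells, in both duplicate plates, actives on both sides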;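 also: plate controls were assay buffer wells for no effect and DAMGO maximal-effect wells for full effect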
TRPC4/MOR inh 2: mouse TRPC4 off-target activity of TRPC6 modulators, second screen. shares compounds with TRPC6 inh. HEK293 TRPC4/mu-opioid, membrane potential dye fluorescence; stimulated with maximal-effect DAMGO. inhibition, % at 10 µM. 55% of 2,400 active;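 active = drop in membrane potential signal beyond 5 SD of the control wells in both duplicate plates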;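 also: TRPC4 counter screen for TRPC6 hits run under conditions tuned for TRPC6 not TRPC4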
TRPC6 inh conf: confirmation of mouse TRPC6 inhibitors; shares compounds with TRPC6 inh; HEK293-TRPC6, membrane potential dye, ACh-evoked depolarization; inhibition, % at 10 µM; 43% of 3,300 active; AID 488960;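 active = fluorescence ratio falls more than 5 SD below the full-stimulation control mean, in both duplicate runs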;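 also: integrated fluorescence ratio of peak minus minimum over baseline after agonist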
TRPC6 act conf: confirmation of mouse TRPC6 activators; shares compounds with TRPC6 inh; HEK293-TRPC6 membrane potential dye fluorescence, FDSS; activation, % at 10 µM; 11% of 2,800 active; AID 488961;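 active = ratio signal rise beyond 5 SD above unstimulated control wells' mean, seen in both duplicate runs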;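 also: plate controls were buffer EC0 wells for no effect and acetylcholine ECmax response for full effect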
The depositor's hits bear a star. Only some compounds are listed: those with a hit (about 2.3% of all), similar ones and a draw of the others.

COc1ccc(Nc2ccc(S(=O)(=O)N3CCCCC3)cc2[N+](=O)[O-])cc1 was read as TRPC4 potent 26*, TRPC4 act inactive, TRPC6 inh -5.3*, TRPC6 activator inactive, TRPC4 block inactive, HEK293 MPD ctr-2 inactive, HEK293 MPD ctr 2-2 inactive, TRPC4/MOR mod inactive, TRPC4/MOR inh 2 inactive, TRPC6 inh conf inactive and TRPC6 act conf inactive.
Screening CC(Oc1ccccc1Cl)C(=O)Nc1ccccc1C(=O)N1CCOCC1 (stereo unspecified) returned TRPC4 potent inactive, TRPC4 act inactive, TRPC6 inh inactive, TRPC6 activator inactive and TRPC4 block inactive.
For Nc1cccc2nc3ccccc3cc12 the results were TRPC4 potent inactive, TRPC4 act inactive, TRPC6 inh -7.2*, TRPC6 activator inactive, TRPC4 block inactive, TRPC4 sel inh 2 23%*, TRPC4 spec -36%*, HEK293 MPD ctr 2-1 18%*, HEK293 MPD ctr-1 -413%*, TRPC6 inh conf 83%* and TRPC6 act conf inactive.
`O=C(NCc1cccc(Cl)c1)c1cccnc1` gave TRPC4 potent inactive, TRPC4 act inactive, TRPC6 inh inactive, TRPC6 activator inactive and TRPC4 block inactive.
CCOc1ccccc1N(CC(=O)NC(C)(C)C)C(=O)c1ccc(CN2CCOCC2)o1 was read as TRPC4 potent inactive, TRPC4 act inactive, TRPC6 inh inactive, TRPC6 activator inactive and TRPC4 block inactive.
For O=C(c1ccc([N+](=O)[O-])cc1)N(Cc1ccc(Cl)cc1)N1C(=O)CCCC1=O the results were TRPC4 potent inactive, TRPC4 act 47*, TRPC6 inh -16*, TRPC6 activator 17*, TRPC4 block inactive, HEK293 MPD ctr-2 390%*, HEK293 MPD ctr 2-2 159%*, TRPC4/MOR mod 50%*, TRPC4/MOR inh 2 45%*, TRPC6 inh conf 80%* and TRPC6 act conf 122%*.
CC(=NCCCn1ccnc1)c1c(C)[nH]n(-c2ccc([N+](=O)[O-])cc2)c1=O was read as TRPC4 potent inactive, TRPC4 act inactive, TRPC6 inh -5.5*, TRPC6 activator inactive, TRPC4 block inactive, HEK293 MPD ctr-2 -208%*, HEK293 MPD ctr 2-2 inactive, TRPC4/MOR mod -42%*, TRPC4/MOR inh 2 37%*, TRPC6 inh conf inactive and TRPC6 act conf inactive.
CCn1c2c(c(=N)c3ccccc31)CCC2 was read as TRPC4 potent inactive, TRPC4 act inactive, TRPC6 inh -11*, TRPC6 activator inactive, TRPC4 block inactive, TRPC4 sel inh 2 68%*, TRPC4 spec -34%*, HEK293 MPD ctr 2-1 -12%*, HEK293 MPD ctr-1 -593%*, TRPC6 inh conf 72%* and TRPC6 act conf inactive.
For Cn1c(=O)[nH]c(=O)c2c1nc(N1CCN(Cc3ccccc3)CC1)n2CCSc1ncccn1 the results were TRPC4 potent inactive, TRPC4 act inactive, TRPC6 inh -7.9*, TRPC6 activator inactive, TRPC4 block inactive, HEK293 MPD ctr-2 -329%*, HEK293 MPD ctr 2-2 96%*, TRPC4/MOR mod -59%*, TRPC4/MOR inh 2 62%*, TRPC6 inh conf 58%* and TRPC6 act conf inactive.
`CCN(CC)C(=O)Cn1cc(C(=O)C(=O)N2CCN(c3ccccc3)CC2)c2ccccc21` gave TRPC4 potent inactive, TRPC4 act inactive, TRPC6 inh inactive, TRPC6 activator inactive and TRPC4 block inactive.
CCN1CCN(C(=O)c2ccc3c(c2)c(C)c(C)n3Cc2ccccc2)CC1 was read as TRPC4 potent inactive, TRPC4 act inactive, TRPC6 inh inactive, TRPC6 activator inactive and TRPC4 block inactive.
`COc1ccc(S(=O)(=O)N2CCN(C3CCCC(C)C3)CC2)cc1` (stereo unspecified) gave TRPC4 potent inactive, TRPC4 act inactive, TRPC6 inh inactive, TRPC6 activator inactive and TRPC4 block inactive.
Screening N=C1CCCN1CC(=O)c1ccc(Cl)cc1 returned TRPC4 potent inactive, TRPC4 act inactive, TRPC6 inh -5.1*, TRPC6 activator inactive, TRPC4 block inactive, HEK293 MPD ctr-2 inactive, HEK293 MPD ctr 2-2 inactive, TRPC4/MOR mod inactive, TRPC4/MOR inh 2 inactive, TRPC6 inh conf inactive and TRPC6 act conf inactive.
For NCCCCCc1nnc(SCc2ccc(Cl)c(Cl)c2)o1 the results were TRPC4 potent inactive, TRPC4 act inactive, TRPC6 inh -6.2*, TRPC6 activator inactive, TRPC4 block inactive, HEK293 MPD ctr-2 inactive, HEK293 MPD ctr 2-2 inactive, TRPC4/MOR mod inactive, TRPC4/MOR inh 2 66%*, TRPC6 inh conf 60%* and TRPC6 act conf inactive.
`CCN(CC)S(=O)(=O)c1cccc(-c2nnc(SCCOc3ccccc3C)o2)c1` gave TRPC4 potent inactive, TRPC4 act inactive, TRPC6 inh inactive, TRPC6 activator inactive and TRPC4 block inactive.

Bioassay records as filed in PubChem.
